Laboratory results: ChEMBL document CHEMBL1123566, “Synthesis and cardiac electrophysiological activity of 2- and 3-[(substituted phenyl)alkyl]quinuclidines. Structure-activity relationships” (1987)
“And” between values parts separate entries of the source, which are not always exact repeats. Equal entries are not always repeated.

Columns and labels:
[1] = organism: Canis familiaris; experiment: In vitro electrophysiological evaluation in canine cardiac ventricular muscle reported as maximum % change for functional refractory period (FRP) at 0.1-10 uM concentration range; concentration at which it occurred is 10 uM.; design: species or system Canis lupus familiaris, Muscle tissue
Method in brief: (§1)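 Canine right ventricle and papillary muscle strips in oxygenated Tyrode's solution, fitted with stimulating and recording electrodes. The extra-stimulus conduction-interval method was adapted for in vitro use. FRP and CT were read from a conduction-interval curve before and after various compound concentrations, and expressed as percent change from control. Compounds were taken from 10 mM deionized-water stock into Tyrode's. Each strip was used once as its own control.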

[2] = organism: Canis familiaris; experiment: In vitro electrophysiological evaluation in canine cardiac ventricular muscle reported as maximum % change for conduction time(CT) at 0.1-10 uM concentration range; Minimal (<10% decrease or increase in CT).; type: functional, Canis lupus familiaris, Muscle tissue; method in brief: as §1
[3] = system: Canis familiaris; experiment: Heart rate was determined by intraduodenal administration of two dosages of 30 mg/kg of compound in anesthetized dogs. Value was reported for experiment 1; type: functional, Canis lupus familiaris
Method in brief: (§2)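 Anesthetized dogs; compound given intraduodenally, generally as two doses, the second a cumulative (high) dose. LV functional refractory period and conduction time measured 15, 30 and 45 min after dosing; heart rate and blood pressure measured during nonpacing intervals. Values are % change from control, given per individual animal. Active if FRP or CT prolonged by ≥12%.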

[4] = organism: Canis familiaris; experiment: In vitro electrophysiological activity in canine cardiac occurred is 10 uM.; type: functional, Canis lupus familiaris, Heart
[5] = system: Canis familiaris; experiment: Left ventricular refractory period was determined by intraduodenal administration of 30 mg/kg (high dose) of compound in anesthetized dogs. Value was reported for experiment 1; type: functional, Canis lupus familiaris, Cardiac ventricle
Method in brief: (§3)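 Anesthetized dogs received two intraduodenal doses, the second cumulative (low dose/high dose). Left ventricular FRP and CT were measured 15, 30 and 45 min after dosing. Heart rate and mean blood pressure were taken during nonpacing intervals. Values are percent change from control. The vehicle was 5% dextrose in water/tragacanth. Activity was defined as ≥12% prolongation of FRP or CT.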

[6] = system: Canis familiaris; experiment: Heart rate was determined by intraduodenal administration of two dosages of 10 mg/kg of compound in anesthetized dogs. Value was reported for experiment 2; type: functional, Canis lupus familiaris; method in brief: as §2
[7] = organism: Canis familiaris; experiment: In vitro electrophysiological evaluation in canine cardiac ventricular muscle reported as % change for conduction time(CT) at 10 uM at 0.1-10 uM concentration range; Minimal (<10% decrease or increase in CT).; type: functional, Canis lupus familiaris, Muscle tissue
[8] = system: Canis familiaris; experiment: Mean arterial blood pressure was determined by intraduodenal administration of two dosages of 30 mg/kg of compound in anesthetized dogs. Value was reported for experiment 1; type: functional, Canis lupus familiaris; method in brief: as §3
[9] = organism: Canis familiaris; experiment: In vitro electrophysiological evaluation in canine cardiac Purkinje fibres reported as percent change Vmax at 10 uM at concentration range of 0.1-10 uM; Minimal (<10% decrease or increase in Vmax).; type: functional; conditions: Canis lupus familiaris, Purkinje fiber
Method in brief: (§4)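 Canine cardiac Purkinje fibres, intracellular microelectrode recording, paced at a basic cycle length of 1 s. APD95 and Vmax read simultaneously. Compound: 10 mM stock in deionized water, diluted into Tyrode's solution, tested over the stated concentration range. Each fibre used once as its own control. Result is % change from control, given at 10 µM or as the maximum with its concentration. M = <10% decrease or an increase in Vmax.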

[10] = system: Canis familiaris; experiment: Mean arterial blood pressure was determined by intraduodenal administration of two dosages of 10 mg/kg of compound in anesthetized dogs. Value was reported for experiment 1; type: functional, Canis lupus familiaris; method in brief: as §3
[11] = organism: Canis familiaris; experiment: In vitro electrophysiological evaluation in canine cardiac ventricular muscle reported as % change for the functional refractory period (FRP) at 10 uM at concentration range of 0.1-10 uM; design: species or system Canis lupus familiaris, Muscle tissue; method in brief: as §1
[12] = system: Canis familiaris; experiment: Left ventricular refractory period was determined by intraduodenal administration of 10 mg/kg (low dose) of compound in anesthetized dogs. Value was reported for experiment 1; type: functional, Canis lupus familiaris, Cardiac ventricle; method in brief: as §3
[13] = system: Canis familiaris; experiment: Left ventricular refractory period was determined by intraduodenal administration of 10 mg/kg (high dose) of compound in anesthetized dogs. Value was reported for experiment 2; type: functional, Canis lupus familiaris, Cardiac ventricle; method in brief: as §3
[14] = system: Canis familiaris; experiment: Heart rate was determined by intraduodenal administration of two dosages of 3 mg/kg of compound in anesthetized dogs. Value was reported for experiment 2; type: functional, Canis lupus familiaris; method in brief: as §2
[15] = organism: Canis familiaris; experiment: In vitro electrophysiological evaluation in canine cardiac Purkinje fibres reported as % change for action potential duration at a concentration of 10 uM; type: functional, Canis lupus familiaris, Purkinje fiber; method in brief: as §4
[16] = organism: Canis familiaris; experiment: In vitro electrophysiological activity in canine cardiac occurred is 100 uM.; type: functional, Canis lupus familiaris, Heart
[17] = organism: Canis familiaris; experiment: In vitro electrophysiological evaluation in canine cardiac Purkinje fibres reported as maximum percent change Vmax concentration range of 0.1-10 uM; Minimal (<10% decrease or increase in Vmax).; type: functional; conditions: Canis lupus familiaris; Purkinje fiber; method in brief: as §4
[18] = system: Canis familiaris; experiment: Left ventricular refractory period was determined by intraduodenal administration of 3 mg/kg (low dose) of compound in anesthetized dogs. Value was reported for experiment 2; type: functional, Canis lupus familiaris, Cardiac ventricle; method in brief: as §3
[19] = system: Canis familiaris; experiment: Heart rate was determined by intraduodenal administration of two dosages of 10 mg/kg of compound in anesthetized dogs. Value was reported for experiment 1; type: functional, Canis lupus familiaris; method in brief: as §2
[20] = organism: Canis familiaris; experiment: In vitro electrophysiological evaluation in canine cardiac Purkinje fibres reported as percent change Vmax at 10 uM at concentration range of 0.1-100 uM; Minimal (<10% decrease or increase in Vmax).; type: functional, organism-based; conditions: Canis lupus familiaris, Purkinje fiber; method in brief: as §4
[21] = organism: Canis familiaris; experiment: In vitro electrophysiological evaluation in canine cardiac Purkinje fibres reported as maximum percent change Vmax concentration range of 0.1-100 uM; conduction block; type: functional; conditions: Canis lupus familiaris; Purkinje fiber; method in brief: as §4
[22] = organism: Canis familiaris; experiment: (§5) In vitro electrophysiological evaluation in canine cardiac occurred is 100 uM.; type: functional; conditions: Canis lupus familiaris; Heart
[23] = organism: Canis familiaris; experiment: In vitro electrophysiological evaluation in canine cardiac Purkinje fibres reported as percent change Vmax at 10 uM at concentration range of 0.1-100 uM.; type: functional, organism-based; conditions: Canis lupus familiaris, Purkinje fiber; method in brief: as §4
[24] = system: Canis familiaris; experiment: Mean arterial blood pressure was determined by intraduodenal administration of two dosages of 3 mg/kg of compound in anesthetized dogs. Value was reported for experiment 2; type: functional, Canis lupus familiaris
[25] = system: Canis familiaris; experiment: Conduction time was determined by intraduodenal administration of 3 mg/kg (low dose) of compound in anesthetized dogs. Value was reported for experiment 2; type: functional, Canis lupus familiaris; method in brief: as §2
[26] = system: Canis familiaris; experiment: Mean arterial blood pressure was determined by intraduodenal administration of two dosages of 10 mg/kg of compound in anesthetized dogs. Value was reported for experiment 2; type: functional, Canis lupus familiaris; method in brief: as §3
[27] = system: Canis familiaris; experiment: Conduction time was determined by intraduodenal administration of 30 mg/kg (high dose) of compound in anesthetized dogs. Value was reported for experiment 1; type: functional, Canis lupus familiaris; method in brief: as §2
[28] = system: Canis familiaris; experiment: Conduction time was determined by intraduodenal administration of 10 mg/kg (high dose) of compound in anesthetized dogs. Value was reported for experiment 2; type: functional, Canis lupus familiaris; method in brief: as §2
[29] = system: Canis familiaris; experiment: Conduction time was determined by intraduodenal administration of 10 mg/kg (low dose) of compound in anesthetized dogs. Value was reported for experiment 1; type: functional, Canis lupus familiaris; method in brief: as §2
[30] = organism: Canis familiaris; experiment: In vitro electrophysiological evaluation in canine cardiac Purkinje fibres reported as percent change Vmax at 10 uM at concentration range of 1-100 uM; Minimal (<10% decrease or increase in Vmax).; type: functional, organism-based; conditions: Canis lupus familiaris, Purkinje fiber
Method in brief: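 Canine cardiac Purkinje fibers, intracellular recording, paced at a basic cycle length of 1 s. APD95 and Vmax are recorded together across cumulative concentrations. Compound is a 10 mM aqueous stock diluted into Tyrode's solution. Each fiber is used once as its own control. Readouts are percent change from control at 10 μM, and the maximum change with the concentration where it occurred.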

[31] = organism: Canis familiaris; experiment: In vitro electrophysiological activity in canine cardiac occurred is 1 uM.; type: functional, Canis lupus familiaris, Heart
[32] = organism: Canis familiaris; experiment: as §5; type: functional; conditions: Canis lupus familiaris; Heart
[33] = organism: Canis familiaris; experiment: In vitro electrophysiological evaluation in canine cardiac ventricular muscle reported as % change for conduction time(CT) at 0.1-100 uM concentration range; Minimal (<10% decrease or increase inCT).; type: functional, Canis lupus familiaris, Muscle tissue
Method in brief: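 Canine right ventricular/papillary muscle strips in oxygenated Tyrode's, extracellular extra-stimulus conduction-interval method. FRP and CT are read from conduction-interval curves before and during rising concentrations. Compound is a 10 mM aqueous stock diluted into Tyrode's. Each strip is used once as its own control. Readouts are percent change from control at 10 μM, plus the maximum change with its concentration.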

[34] = organism: Canis familiaris; experiment: In vitro electrophysiological evaluation in canine cardiac ventricular muscle reported as maximum % change for conduction time(CT) at 0.1-100 uM concentration range; Minimal (<10% decrease or increase inCT).; type: functional, Canis lupus familiaris, Muscle tissue
[35] = organism: Canis familiaris; experiment: In vitro electrophysiological evaluation in canine cardiac Purkinje fibres reported as % change for action potential duration at 10 uM at 1-100 uM concentration range; type: functional, Canis lupus familiaris, Purkinje fiber; method in brief: as §4

Cl.O=C1C2CCN(CC2)C1CCCc1ccc(Cl)cc1 (configuration not stated)
FRP [1]: 39% and 23%
CT [2]: <10%
HR [3]: -31%
APD95 [4]: 6%
LV FRP [5]: 19%
HR [6]: -14%
CT [7]: <10%
Mean blood pressure [8]: 5%
Vmax [9]: < 10%
Mean blood pressure [10]: -4%
FRP [11]: 39% and 23%
LV FRP [12]: 15%
LV FRP [13]: 9%
HR [14]: -2%
APD95 [15]: 6%
APD95 [16]: -11% and -18%
Vmax [17]: < 10%
LV FRP [18]: 5%
HR [19]: -17%
Vmax [20]: < 10%
Vmax [21]: < 10%
Vmax [22]: -12%
Vmax [23]: -41%
Mean blood pressure [24]: 20%
CT [25]: 3%
Mean blood pressure [26]: 24%
CT [27]: 2%
CT [28]: 13%
CT [29]: 0%

CCN(CC)CCNC(=O)c1ccc(N)cc1.Cl [PROCAINAMIDE HYDROCHLORIDE]
Vmax [30]: < 10%
APD95 [31]: -7%
Vmax [32]: -14% and -10% (2×)
CT [33]: <10%
CT [34]: <10%
APD95 [15]: -4%
APD95 [16]: -8% and 3%
APD95 [35]: -1% and 0%
